# From publication PMC7105014 (Journal of Functional Foods, 2011)
# Assays:
# α-glucosidase = settings: read-out: IC50 against α-glucosidase; ref Hakamata et al., 2006; cited from earlier work
# HCV NS3/4A protease = HCV NS3/4A protease (Hepatitis C virus genotype 1a, UniProt P27958); experiment: HCV NS3/4A protease inhibition; format: biochemical
# Procedure, shortened: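 Test compound in DMSO was mixed with HCV NS3/4A protease solution (0.5 μg/ml; SensoLyte 520 kit). The reaction was started with substrate diluted 100× from a DMSO stock. After 30 min at room temperature, fluorescence was read (ex 485/em 535 nm) and corrected with a substrate blank. % inhibition was taken against a compound-free control. IC50 came from concentration–inhibition curves, with embelin as reference inhibitor.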
# Chain of HCV NS3/4A protease (P27958 1027-1657 limits assumed): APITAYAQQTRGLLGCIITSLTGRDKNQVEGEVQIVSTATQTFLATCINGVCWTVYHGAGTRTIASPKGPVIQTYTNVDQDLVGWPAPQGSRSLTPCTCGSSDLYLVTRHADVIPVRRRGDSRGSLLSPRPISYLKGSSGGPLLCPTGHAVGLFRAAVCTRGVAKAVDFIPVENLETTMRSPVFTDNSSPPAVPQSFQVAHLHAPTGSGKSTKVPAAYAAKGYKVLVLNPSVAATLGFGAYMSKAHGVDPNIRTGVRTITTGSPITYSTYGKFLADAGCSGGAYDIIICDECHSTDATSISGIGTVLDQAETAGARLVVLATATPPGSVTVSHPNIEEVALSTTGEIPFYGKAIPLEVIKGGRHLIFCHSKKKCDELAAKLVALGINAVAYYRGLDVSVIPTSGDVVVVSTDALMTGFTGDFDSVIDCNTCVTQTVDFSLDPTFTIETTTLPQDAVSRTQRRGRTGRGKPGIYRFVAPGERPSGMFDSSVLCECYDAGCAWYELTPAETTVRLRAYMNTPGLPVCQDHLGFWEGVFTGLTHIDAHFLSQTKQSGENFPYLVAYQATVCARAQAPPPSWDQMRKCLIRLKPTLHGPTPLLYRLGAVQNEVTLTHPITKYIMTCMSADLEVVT
# Chain of HCV NS3/4A protease (P27958 1658-1711 partner limits assumed): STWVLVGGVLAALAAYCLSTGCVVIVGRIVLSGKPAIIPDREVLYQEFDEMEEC
SMILES,IC50 (α-glucosidase) [µM],IC50 (HCV NS3/4A protease) [µM]
Oc1cc(O)c2c(c1)O[C@H](c1ccc(O)c(O)c1)[C@@H](O)C2 [(+)-catechin],> 500,–
"CCCCCCCCCCCC1=C(O)C(=O)C=C(O)C1=O [Embelin, embelin]",–,10.2
